# CHRM1 antagonist – human CHRM1 antagonism. inhibition, % at 3 µM. AID 588852. 360,000 tested, 1.3% active. CHO-K1 hM1, Fluo-8 calcium fluorescence, ACh EC80 antagonist. P11229;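 active = percent inhibition above its own plate's cutoff, namely the mean of that plate's compound wells plus 3 SD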;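 note: peak over basal fluorescence ratio during 140 s after agonist addition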
# M1 PAM – positive allosteric modulators of human M1 muscarinic receptor. activation, % at 3 µM. 360,000 tested, 0.088% active. CHO-K1 hM1, Fluo-8 calcium fluorescence, ACh EC20; 0% = ACh EC20, 100% = maximal ACh. P11229; in the data active = activation above about 19%, passing the limit was not always enough
# M1 ag – agonists of human M1 muscarinic receptor. activation, % at 3 µM. AID 588814. CHO-K1 hM1, Fluo-8 calcium fluorescence, agonist mode; 0% DMSO, 100% acetylcholine EC100. 360,000 tested, 0.33% active. P11229;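 active = activation above the run's mean compound activation plus 3 SD, cut at about 16% in these data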;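 note: peak over basal fluorescence ratio within a 140 s kinetic read after compound addition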
# TAAR1 agonist – agonists of human TAAR1. Q96RJ0. activation, % at 3 µM. CHO RD-HGA16 TAAR1, Fluo-8 calcium fluorescence; vehicle wells 0%, saturating PEA agonist 100%. 360,000 tested, 0.99% active;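 active = activation above the mean activation of all test compounds in the run plus 3 SD, cut at about 38% in these data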
# Target sequence (Q96RJ0 whole entry, looked up): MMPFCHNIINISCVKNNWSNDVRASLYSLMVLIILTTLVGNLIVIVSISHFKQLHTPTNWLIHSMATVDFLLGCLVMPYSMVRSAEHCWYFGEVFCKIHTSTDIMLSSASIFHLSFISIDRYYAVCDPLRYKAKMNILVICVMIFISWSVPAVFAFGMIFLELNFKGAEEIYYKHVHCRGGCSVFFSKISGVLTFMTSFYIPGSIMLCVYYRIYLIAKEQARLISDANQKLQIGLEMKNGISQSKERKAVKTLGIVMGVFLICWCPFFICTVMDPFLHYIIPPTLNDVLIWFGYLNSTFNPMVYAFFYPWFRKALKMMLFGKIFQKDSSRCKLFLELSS
#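 System: CHO RD-HGA16 cells carrying human TAAR1 plus Gα16; Incubation: 17-24 h seeding, 75 min 37 °C dye, 30 min RT; Measured by: Fluo-8 fluorescence, 5 s baseline then 140 s kinetic read; Control set: DMSO and PEA EC100; Replication: single well for each compound.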
# TAAR1 antagonist – antagonists of human TAAR1; Q96RJ0; CHO RD-HGA16 TAAR1, Fluo-8 calcium fluorescence, antagonist; inhibition, % at 3 µM; 360,000 tested, 1.5% active;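 active = inhibition above a per-plate cutoff, the mean inhibition of test compounds on that plate plus 3 SD, cut at about 49% in these data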
#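 Material: CHO RD-HGA16 cells bearing hTAAR1; compound dosing: one-point dosing, 3 µM nominal final; schedule: dye loading 75 min at 37 °C, then 30 min room temperature; measured by: calcium fluorescence with Fluo-8; control set: vehicle and agonist controls; replication: n of 1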
# Numbers stand for hits; i = inactive; nt = no result given. In the library only some 3.4% were active in any assay of this set; here they are far more common.
SMILES,CHRM1 antagonist,M1 PAM,M1 ag,TAAR1 agonist,TAAR1 antagonist
O=C(NCC1CCN(C(=O)C(=O)c2cccs2)CC1)c1ccc2c(c1)CCO2,nt,nt,nt,i,i
C[N+](C)(C)CC/C=C1/c2ccccc2CSc2ccccc21,96,i,i,i,i
Cc1ccc(-n2nc3c(=O)n(CCCC(=O)NCCc4ccccc4C)nc(C)c3c2C)cc1,i,i,i,40,i
CC(=O)Nc1cc(-c2cccc(C(=O)N(C)C)c2)cn2c(-c3ccc(C(C)=O)cc3)cnc12,i,i,i,i,i
Cc1cccc(Nc2nc(-c3c(C)nc4ccccn34)cs2)c1,37.0,i,i,i,i
CN1CCN(C(=O)/C(=C\c2ccccc2)c2ccccc2)CC1,99,i,i,i,i
Cn1cc(CC(=O)Nc2ccc(Oc3cccnc3)cc2)c2ccccc21,nt,nt,nt,i,i
COc1cccc(C(C(=O)NC2CCCC2)N2CCN(c3cc(C)ccc3C)CC2)c1OC (stereo unspecified),nt,nt,nt,i,i
Cc1cnc(NC(=O)Nc2ccc(Cl)cc2)s1,i,i,i,40,i
C[C@H]1CN([C@@H](C)CO)C(=O)c2cccc(NC(=O)Nc3ccc(C(F)(F)F)cc3)c2O[C@@H]1CN(C)C(=O)Nc1ccc(F)cc1,i,i,i,i,56.0
CC(OC(=O)/C(C#N)=C/c1ccc(N(C)C)cc1)C(=O)N(C)Cc1ccccc1 (stereo unspecified),30.2,i,i,i,i
COC(=O)c1cccc(NC(=O)Nc2ccc(Cl)c(Cl)c2)c1,43,i,i,i,i
O=C(c1ccc(S(=O)(=O)Nc2ccccc2F)cc1)N1CCN(c2ccccn2)CC1,51,i,i,i,i
COc1ccc(N2CCN(c3cc(C(=O)Nc4cc(OC)c(OC)c(OC)c4)ncn3)CC2)cc1OC,i,i,i,i,i
O=C(NCCc1ccccc1)c1cc(-c2ccccc2)c(N2CCOCC2)s1,i,i,i,i,i
Cc1cc(NC(=O)Cc2cn(C)c3ccccc23)ccc1Nc1cccnc1,nt,nt,nt,i,i
CCOc1ccc(-n2nc3c(=O)n(CCN4CCCCC4)nc(C)c3c2C)cc1,31,i,i,i,i
COC(=O)[C@]12C[C@H](CC(=O)NCc3cccc(C(F)(F)F)c3)C(=O)N(CCC3=CCCCC3)C1=C[C@H](C(C)(C)C)O[C@@H]2C,nt,nt,nt,i,i
O=c1nc(-c2ccccc2)c2cc(SC(F)F)ccc2[nH]1,i,28.3,i,i,i
COc1ccccc1CCNC(=O)C(=O)NCC1OCCN1S(=O)(=O)c1ccc(OC)c(OC)c1 (stereo unspecified),i,i,i,40,i
COC(=O)[C@]12CCCCC=C1N(CCc1ccc(OC)c(OC)c1)C(=O)[C@H](CC(=O)N1CCSCC1)C2,nt,nt,nt,i,61
Cc1ccc(-n2ncc3c(N4CCN(c5ccccc5)CC4)ncnc32)c(C)c1,24,i,i,i,62
CCCC(=O)Nc1ccc2c(c1)nc(CCN1CCN(c3ccccn3)CC1)n2C,i,i,i,i,i
CC(C)c1cccc(-c2csc(C(C)(O)c3ccncc3)n2)c1 (stereo unspecified),i,i,i,i,i
Cc1ccc(C)c(NC(=O)Cc2coc3cc4c(cc23)CCC4)c1,i,28,i,i,i
SMILES,CHRM1 antagonist,M1 PAM,M1 ag,TAAR1 agonist,TAAR1 antagonist
CCC(C)CN1C(=O)CN(S(C)(=O)=O)CC1(C)C(=O)NC(C)C (stereo unspecified),nt,nt,nt,i,i
Cc1ccc(-n2nnnc2SCC(=O)N2CCCCC2)cc1,i,i,i,i,i
CCC1CCCCN1C/C=C/c1ccccc1[N+](=O)[O-] (stereo unspecified),89,i,i,i,i
Oc1ccccc1N1CCN(CC(O)COC2CCCc3ccccc32)CC1 (stereo unspecified),39,i,i,i,i
O=S1(=O)C=C(Sc2ccc(Cl)cc2)c2ccccc2C1Cc1ccc(F)cc1 (stereo unspecified),nt,nt,nt,i,i
COc1ccc(NC(=O)C2(C)Cc3c(-c4cccc(C(N)=O)c4)ccnc3O2)cc1 (stereo unspecified),i,i,i,i,i
O=C(N/N=C/c1ccc(OC(=O)c2ccccc2)c([N+](=O)[O-])c1)c1ccc(O)cc1,i,i,i,i,53.4
c1ccc(C[C@H]2CNCCN2CC2CCCCC2)cc1,i,i,i,i,i
O=C(Nc1cccc(C(F)(F)F)c1)c1ccc(Cn2cc(Br)cn2)o1,i,i,i,57,54
CC1CCCCN1C/C=C/c1ccccc1[N+](=O)[O-] (stereo unspecified),86,i,i,i,i
CC(=O)O/N=C1\C(=O)N(Cc2ccc(C)cc2)c2ccccc21,i,i,24.2,i,i
Cc1ccc(SCCNC(=S)Nc2cc(C)cc(C)c2)cc1,i,i,i,i,65
COc1ccc(-c2csc(Nc3ccc(S(=O)(=O)Nc4cc(C)on4)cc3)n2)cc1C,46,i,i,i,49
CN1CCN(c2ccccc2/C=C2/C(=O)Nc3ccccc32)CC1,89,i,i,i,i
CCn1ncc(C2=NOC(C(=O)NCCc3ccccc3)C2)c1C (stereo unspecified),i,i,i,61.1,i
O=C(N[C@H](Cc1ccccc1)C(=O)NCc1ccc(OC(F)(F)F)cc1)[C@H]1O[C@@H](n2ccc(=O)[nH]c2=O)[C@H](O)[C@@H]1O,nt,nt,nt,i,i
O=C(Cn1c(=O)n(CCc2c[nH]c3ccccc23)c(=O)c2cccnc21)Nc1ccccc1F,i,i,i,i,51.7
NS(=O)(=O)c1ccc(CCn2c(=S)[nH]c3ccccc3c2=O)cc1,i,i,i,38,61
COc1ccc(OC)c(/C=C2\NC(=O)NC2=O)c1,i,i,i,i,i
CC1CCN(CC(=O)Nc2ccc(S(=O)(=O)N3CCC(C)CC3)cc2)CC1,i,i,i,i,i
C=CCNc1nc2ccccc2nc1NS(=O)(=O)c1ccc(Cl)cc1,i,i,i,i,i
Cc1cccc(OCc2nc(C#N)c(NCc3ccc4c(c3)OCO4)o2)c1,i,i,i,i,i
CN(Cc1ccc(Cl)c(Cl)c1)C(c1cc2ccccc2o1)c1nnnn1C(C)(C)C (stereo unspecified),nt,nt,nt,i,i
NC(=O)c1c(NC(=O)CN2CCCC2)sc2c1CCCC2,i,i,i,i,i
CN(c1ccccc1C(=O)Nc1ccc(S(=O)(=O)N2CCOCC2)cc1)S(=O)(=O)c1ccccc1,43,i,i,i,i
